Source: ChEMBL document CHEMBL1152672, “Side chain azasteroids and thiasteroids as sterol methyltransferase inhibitors in ergosterol biosynthesis” (2009)
In brackets after ≈: the same amount, converted by molar mass.

Tests used:
[1] = test system: Yarrowia lipolytica; assay: Antimicrobial activity against Yarrowia lipolytica after 48 hrs; type: functional
Summary of the method: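 Broth dilution MIC per DIN 58940-84. Log-phase Y. lipolytica in yeast extract/peptone/glucose medium, counted against a 0.5 McFarland standard (A570) and seeded at 50,000 CFU/mL in 2 mL wells. Compounds added from ethanol; final concentrations 2 to 0.06125 µg/mL unless otherwise stated. Plates incubated 48 ± 2 h at 28 °C. MIC is the lowest concentration with no visible growth.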

[2] = biological target: T1, Sterol 24-C-methyltransferase (Yarrowia lipolytica) (UniProt Q6C2D9); assay: Inhibition of Yarrowia lipolytica 24-SMT assessed as lanosterol-3-trimethylsilyl derivative at 0.2 ug/mL after 48 hrs by GC-MS analysis relative to untreated control; parameters: scale not given: the % may be the effect or the level left
T1 sequence (whole entry): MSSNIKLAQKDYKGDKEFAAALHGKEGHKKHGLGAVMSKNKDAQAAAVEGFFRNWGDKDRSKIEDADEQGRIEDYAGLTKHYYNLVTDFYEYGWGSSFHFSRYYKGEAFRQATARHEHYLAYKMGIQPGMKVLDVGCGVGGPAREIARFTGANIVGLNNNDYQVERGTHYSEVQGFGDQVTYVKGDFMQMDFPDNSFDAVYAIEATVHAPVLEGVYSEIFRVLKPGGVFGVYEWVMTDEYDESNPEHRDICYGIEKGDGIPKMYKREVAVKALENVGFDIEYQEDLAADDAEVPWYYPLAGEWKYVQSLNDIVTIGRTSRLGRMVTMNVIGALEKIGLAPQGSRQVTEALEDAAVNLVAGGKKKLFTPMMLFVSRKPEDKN
Summary of the method: (§1)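 Whole-cell sterol profiling. Y. lipolytica at 50,000 CFU/mL was exposed to compounds added from ethanol for 48 ± 2 h at 28 °C, and the MIC/2 and/or MIC/4 wells were used. Cells were pelleted and PBS-washed, then saponified in 1 M NaOH at 70 °C for 1 h. Sterols were extracted into TBME with a cholesterol internal standard and silylated to TMS ethers. GC-MS full scan, with each sterol given as % of total integrated quantifier-ion area.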

[3] = biological target: T1, Sterol 24-C-methyltransferase (Yarrowia lipolytica); assay: Inhibition of Yarrowia lipolytica 24-SMT assessed as dehydroergosterol-3-trimethylsilyl derivative at 0.2 ug/mL after 48 hrs by GC-MS analysis relative to untreated control; parameters: scale not given: the % may be the effect or the level left; summary of the method: as §1
[4] = biological target: T1, Sterol 24-C-methyltransferase (Yarrowia lipolytica); assay: Inhibition of Yarrowia lipolytica 24-SMT assessed as ergosterol-3-trimethylsilyl derivative level at 0.2 ug/mL after 48 hrs by GC-MS analysis relative to untreated control; parameters: scale not given: the % may be the effect or the level left; summary of the method: as §1
[5] = biological target: T1, Sterol 24-C-methyltransferase (Yarrowia lipolytica); assay: Inhibition of Yarrowia lipolytica 24-SMT assessed as 14-alpha-methylergosta-8,24(28)-dien-3beta,6alpha-di-trimethylsilyl derivative at 0.2 ug/mL after 48 hrs by GC-MS analysis relative to untreated control; parameters: scale not given: the % may be the effect or the level left
Summary of the method: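 Y. lipolytica whole cells, inoculated at 50,000 CFU/mL in yeast extract/peptone/glucose medium, exposed to compound (ethanol solution, 10 µL per 2 mL well), 48 ± 2 h, 28 °C. Wells at MIC/2 and/or MIC/4 pelleted, saponified in 1 M NaOH at 70 °C for 1 h, extracted with TBME and silylated. GC–MS with cholesterol internal standard. Each sterol given as percent of total integrated area; ethanol-only wells as control.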

[6] = biological target: T1, Sterol 24-C-methyltransferase (Yarrowia lipolytica); assay: Inhibition of Yarrowia lipolytica 24-SMT assessed as dehydroergosterol-3-trimethylsilyl derivative at 2 ug/mL after 48 hrs by GC-MS analysis relative to untreated control; parameters: scale not given: the % may be the effect or the level left; summary of the method: as §1
[7] = biological target: T1, Sterol 24-C-methyltransferase (Yarrowia lipolytica); assay: Inhibition of Yarrowia lipolytica 24-SMT assessed as cholesta-5,7,24-trien-3-trimethylsilyl derivative at 2 ug/mL after 48 hrs by GC-MS analysis relative to untreated control; parameters: scale not given: the % may be the effect or the level left; summary of the method: as §1
[8] = biological target: T1, Sterol 24-C-methyltransferase (Yarrowia lipolytica); assay: Inhibition of Yarrowia lipolytica 24-sterol C-methyltransferase assessed as ergosterol-3-trimethylsilyl derivative level at 1 ug/mL after 48 hrs by GC-MS analysis relative to untreated control; parameters: scale not given: the % may be the effect or the level left; summary of the method: as §1
[9] = biological target: T1, Sterol 24-C-methyltransferase (Yarrowia lipolytica); assay: Inhibition of Yarrowia lipolytica 24-sterol C-methyltransferase assessed as ergosterol-3-trimethylsilyl derivative level at 2 ug/mL after 48 hrs by GC-MS analysis relative to untreated control; parameters: scale not given: the % may be the effect or the level left; summary of the method: as §1
[10] = biological target: T1, Sterol 24-C-methyltransferase (Yarrowia lipolytica); assay: Inhibition of Yarrowia lipolytica 24-SMT assessed as 5-dehydroepisterol-3-trimethylsilyl derivative at 1 ug/mL after 48 hrs by GC-MS analysis relative to untreated control; parameters: scale not given: the % may be the effect or the level left; summary of the method: as §1
[11] = biological target: T1, Sterol 24-C-methyltransferase (Yarrowia lipolytica); assay: Inhibition of Yarrowia lipolytica 24-SMT assessed as zymosterol-3-trimethylsilyl derivative level at 2 ug/mL after 48 hrs by GC-MS analysis relative to untreated control; parameters: scale not given: the % may be the effect or the level left; summary of the method: as §1
[12] = biological target: T1, Sterol 24-C-methyltransferase (Yarrowia lipolytica); assay: Inhibition of Yarrowia lipolytica 24-SMT assessed as cholesta-7,24-dien-3-trimethylsilyl derivative at 2 ug/mL after 48 hrs by GC-MS analysis relative to untreated control; parameters: scale not given: the % may be the effect or the level left; summary of the method: as §1
[13] = biological target: T1, Sterol 24-C-methyltransferase (Yarrowia lipolytica); assay: Inhibition of Yarrowia lipolytica 24-SMT assessed as dehydroergosterol-3-trimethylsilyl derivative at 1 ug/mL after 48 hrs by GC-MS analysis relative to untreated control; parameters: scale not given: the % may be the effect or the level left; summary of the method: as §1
[14] = biological target: T1, Sterol 24-C-methyltransferase (Yarrowia lipolytica); assay: Inhibition of Yarrowia lipolytica 24-sterol C-methyltransferase assessed as cholesta-5,7,24-trien-3-trimethylsilyl derivative at 1 ug/mL after 48 hrs by GC-MS analysis relative to untreated control; parameters: scale not given: the % may be the effect or the level left; summary of the method: as §1
[15] = biological target: T1, Sterol 24-C-methyltransferase (Yarrowia lipolytica); assay: Inhibition of Yarrowia lipolytica 24-SMT assessed as 5-dehydroepisterol-3-trimethylsilyl derivative at 2 ug/mL after 48 hrs by GC-MS analysis relative to untreated control; parameters: scale not given: the % may be the effect or the level left; summary of the method: as §1
[16] = biological target: T1, Sterol 24-C-methyltransferase (Yarrowia lipolytica); assay: Inhibition of Yarrowia lipolytica 24-SMT assessed as cholesta-7,24-dien-3-trimethylsilyl derivative at 1 ug/mL after 48 hrs by GC-MS analysis relative to untreated control; parameters: scale not given: the % may be the effect or the level left; summary of the method: as §1

Structure (SMILES)	MIC [1] [µg/mL]	Activity [2] [%]	Activity [3] [%]	Activity [4] [%]	Activity [5] [%]	Activity [6] [%]	Activity [7] [%]	Activity [8] [%]	Activity [9] [%]	Activity [10] [%]	Activity [11] [%]	Activity [12] [%]	Activity [13] [%]	Activity [14] [%]	Activity [15] [%]	Activity [16] [%]
CC(=O)N1CCN(c2ccc(OCC3COC(Cn4ccnc4)(c4ccc(Cl)cc4Cl)O3)cc2)CC1 (configuration not stated) [KETOCONAZOLE]	0.5 (≈ 0.941 µM)	28.9	59.1	9.6	2.4											
C[C@H](CNCCN1CCCC1)[C@H]1CC[C@H]2C3=CC[C@H]4C[C@@H](O)CC[C@]4(C)[C@H]3CC[C@]12C	> 2					40.1	46.6	1.7	3.3	4.8	0.4	6	65.4	24.3	3.6	3.6
